Here are results for 30 molecules from ChEMBL document CHEMBL1124545, “Tricyclic compounds as selective muscarinic receptor antagonists. 3. Structure-selectivity relationships in a series of cardioselective (M2) antimuscarinics” (J Med Chem, 1989).

As usually defined, the IC50 is the concentration that inhibits the measured activity by half. Higher therefore signals weaker potency.

Experiment [1] concerns the target Muscarinic receptor M2 and M3 (Rattus norvegicus) (UniProt P08483+P10980). Description: Selectivity ratio for glandular muscarinic receptor 3 and cardiac muscarinic receptor 2 in rat.
The target in experiment [2] is T1, Muscarinic acetylcholine receptor M2 (Rattus norvegicus, UniProt P10980).
T1 sequence (P10980 whole entry): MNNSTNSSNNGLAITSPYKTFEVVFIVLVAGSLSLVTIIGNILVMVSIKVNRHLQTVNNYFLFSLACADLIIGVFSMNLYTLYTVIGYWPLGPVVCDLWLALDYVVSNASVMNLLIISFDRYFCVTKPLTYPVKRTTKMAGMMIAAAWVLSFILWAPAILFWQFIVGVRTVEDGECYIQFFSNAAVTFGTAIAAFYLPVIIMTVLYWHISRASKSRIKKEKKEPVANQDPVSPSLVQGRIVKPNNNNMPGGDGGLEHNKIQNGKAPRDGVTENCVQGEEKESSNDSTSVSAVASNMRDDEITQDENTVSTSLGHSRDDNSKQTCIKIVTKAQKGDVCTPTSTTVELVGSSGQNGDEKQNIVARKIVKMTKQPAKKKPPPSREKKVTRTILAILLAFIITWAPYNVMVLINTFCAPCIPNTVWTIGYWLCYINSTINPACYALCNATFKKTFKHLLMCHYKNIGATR
The experiment can be described thus: Binding affinity to the rat cardiac muscarinic acetylcholine receptor M2 using 0.3 nM [3H]N-methylscopolamine as radioligand. The procedure, abridged: (§1)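 Competition against 0.3 nM [3H]NMS in rat total heart homogenate (1:300 in 100 mM NaCl, 10 mM MgCl2, 20 mM HEPES, pH 7.4, cheesecloth-filtered). 1 mL homogenate incubated 45 min at 30 °C with a range of cold ligand concentrations. Pellets obtained by centrifugation, washed twice with saline, solubilized and counted. Nonspecific binding taken with 1 µM racemic QNB. Quadruplicate assays.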

The target of experiment [3] is T2, Muscarinic acetylcholine receptor M3 (Rattus norvegicus, UniProt P08483). Description: Binding affinity for glandular muscarinic acetylcholine receptor M3 in rat assayed using 0.3 nM [3H]N-methylscopolamine as radioligand. The procedure, abridged:
(§2)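 1 mL homogenate incubated 45 min at 30 °C with 0.3 nM [3H]NMS plus varying unlabeled compound. Bound ligand separated by centrifugation, saline-washed pellet scintillation counted. Nonspecific binding defined with 1 µM racemic QNB. Run in quadruplicate.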

Experiment [4] addresses T1, Muscarinic acetylcholine receptor M2. Description: Binding affinity of compound for cardiac Muscarinic acetylcholine receptor M2 in rat using 0.3 nM [3H]N-methylscopolamine as radioligand. The procedure, abridged: as §1
Experiment [5] addresses T2, Muscarinic acetylcholine receptor M3. Description: Binding affinity of compound for glandular Muscarinic acetylcholine receptor M3 in rat using 0.3 nM [3H]N-methylscopolamine as radioligand. The procedure, abridged:
as §2

Experiment [6] concerns Muscarinic acetylcholine receptors M2 & M3 (Rattus norvegicus). The experiment can be described thus: Selectivity ratio for glandular muscarinic receptor 3 and cardiac muscarinic receptor 2 in rat.

Molecules are shown by their SMILES.

Sequence of Muscarinic receptor M2 and M3 (Rattus norvegicus) (P08483 whole entry, looked up, one chain of several): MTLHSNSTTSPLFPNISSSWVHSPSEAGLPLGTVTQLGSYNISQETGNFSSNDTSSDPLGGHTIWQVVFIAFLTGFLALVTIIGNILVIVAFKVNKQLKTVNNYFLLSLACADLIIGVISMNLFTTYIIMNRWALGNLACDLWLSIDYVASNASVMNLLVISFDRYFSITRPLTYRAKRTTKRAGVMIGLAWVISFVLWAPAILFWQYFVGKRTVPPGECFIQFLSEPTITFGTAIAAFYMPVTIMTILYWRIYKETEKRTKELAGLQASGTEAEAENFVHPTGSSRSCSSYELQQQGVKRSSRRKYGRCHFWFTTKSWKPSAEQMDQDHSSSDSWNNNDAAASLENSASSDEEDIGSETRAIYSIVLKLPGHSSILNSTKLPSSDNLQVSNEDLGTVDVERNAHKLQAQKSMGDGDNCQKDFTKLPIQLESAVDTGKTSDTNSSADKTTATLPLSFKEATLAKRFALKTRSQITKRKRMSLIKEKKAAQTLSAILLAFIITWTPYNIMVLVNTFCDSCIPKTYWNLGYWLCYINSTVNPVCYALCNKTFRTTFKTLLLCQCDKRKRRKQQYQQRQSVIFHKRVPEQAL
T2 sequence (P08483 whole entry): as the sequence (P08483 whole entry, looked up, one chain of several) above

For the molecule `CCCCN(C)CC1CCCCN1CC(=O)N1c2ccccc2C(=O)Nc2cccnc21` (centres undefined), the Ratio in experiment [1] came out at 2. Also, the values for the IC50 in experiment [2] and in experiment [3] were 100 nM and 200 nM, respectively.
As to `CCN(CC)CC1CCCCN1CC(=O)N1c2ccc(Br)cc2C(=O)Nc2cccnc21` (centres undefined), in experiment [1], the Ratio was found to be 26.6. The IC50 in experiment [2] came to 150 nM; in experiment [3] it was 4000 nM.
`CCN(CC)CCC1CCCCN1CC(=O)N1c2ccccc2C(=O)Nc2cccnc21` (centres undefined): in experiment [1], the Ratio was found to be 3. For the same molecule, the 50% inhibitory concentration (IC50) stood at 330 nM in experiment [2] and 1000 nM in experiment [3].
For `CN(C)CC1CCCCN1CC(=O)N1c2ccccc2C(=O)Nc2cccnc21` (centres undefined), the Ratio in experiment [1] came out at 7.1. In addition, the figures for the IC50 in experiment [2] and in experiment [3] were 140 nM and 1000 nM, respectively.
With `O=C1Nc2cccnc2N(C(=O)CN2CCCCC2CN2CCCC2)c2ccccc21` (centres undefined), the Ratio in experiment [1] came out at 2.7. Further, the IC50 in experiment [2] came to 560 nM; in experiment [3], 1500 nM.
Take `CN(CC1CCCCN1CC(=O)N1c2ccccc2C(=O)Nc2cccnc21)C1CCCCC1` (centres undefined): in experiment [1], the Ratio was 2.5. For the same molecule, the values for the IC50 in experiment [2] and in experiment [3] were 60 nM and 150 nM, respectively.
For the molecule `CCN(CC)CC1CCCN1CC(=O)N1c2ccccc2C(=O)Nc2cccnc21` (centres undefined), in experiment [1], the Ratio worked out at 13. For the same molecule, the IC50 is 150 nM in experiment [2] and 2000 nM in experiment [3].
For `CCN(CC)CCCC1CCCCN1CC(=O)N1c2ccccc2C(=O)Nc2cccnc21` (centres undefined) the same measures were 3.3, 60 nM and 200 nM.
For `CCN(CC)CC1CCCCN1CC(=O)N1c2ccccc2C(=O)Nc2cccnc21` (stereo in doubt; 28) [OTENZEPAD], the IC50 in experiment [2] was determined as 400 nM; in experiment [3], 10000 nM.
Turning to `CCN(CC)CC1CCN(CC(=O)N2c3ccccc3C(=O)Nc3cccnc32)CC1`, the Ratio in experiment [1] worked out at 5. The IC50 in experiment [2] amounted to 800 nM; in experiment [3] it was 4000 nM.
On to `CCN(CC)CC1CCCCN1CCC(=O)N1c2ccccc2C(=O)Nc2cccnc21` (centres undefined), for which the Ratio in experiment [1] was determined as 2.7. Moreover, the IC50 is 220 nM in experiment [2] and 600 nM in experiment [3].
The molecule `CCN(CC)CC1CCCCN1CC(=O)N1c2ccccc2C(=O)Nc2cccnc21` (stereo in doubt; 10) [OTENZEPAD] returned an IC50 in experiment [3] of 6000 nM.
On to `CCc1ccc2c(c1)C(=O)Nc1cccnc1N2C(=O)CN1CCCCC1CN(CC)CC` (centres undefined), for which the Ratio in experiment [1] is 10. Further, the IC50 in experiment [2] was determined as 200 nM; in experiment [3] it was 2000 nM.
For `CCN(C)CC1CCCCN1CC(=O)N1c2ccccc2C(=O)Nc2cccnc21` (centres undefined), in experiment [1], the Ratio amounted to 12.5. Moreover, the IC50 came to 120 nM in experiment [2] and 1500 nM in experiment [3].
As to `CCN(CC)CC1CCCN(CC(=O)N2c3ccccc3C(=O)Nc3cccnc32)C1` (centres undefined), the Ratio in experiment [1] was 1.8. Also, the figures for the IC50 in experiment [2] and in experiment [3] were 170 nM and 300 nM, respectively.
Take `CCN(CC)CC1CCCCN1C(=O)N1c2ccccc2C(=O)Nc2cccnc21` (centres undefined): the Ratio in experiment [1] was more than 2. For the same molecule, the concentration for half-maximal inhibition (IC50) is 5000 nM in experiment [2] and more than 10000 nM in experiment [3].
For `O=C1Nc2cccnc2N(C(=O)CN2CCCCC2CN2CCOCC2)c2ccccc21` (centres undefined) the same measures were less than 4, more than 1000 nM and 4000 nM.
In the case of `CCN(CC)CC1CCCCN1CC(=O)N1c2ccccc2C(=O)Nc2cccnc21` (stereo in doubt; 29) [OTENZEPAD], the figures for the 50% inhibitory concentration (IC50) in experiment [2] and in experiment [3] were 50 nM and 6000 nM, respectively.
Regarding `CCN(CC)CC1CCCCN1CC(=O)N1c2cc(Cl)ccc2C(=O)Nc2cccnc21` (centres undefined), the Ratio in experiment [1] came out at 37.5. This molecule also registered an IC50 in experiment [2] of 40 nM.
`CCCN(CCC)CC1CCCCN1CC(=O)N1c2ccccc2C(=O)Nc2cccnc21` (centres undefined): in experiment [1], the Ratio amounted to 4. Moreover, the IC50 in experiment [2] was 1500 nM; in experiment [3], 6000 nM.
As to `CN(CC1CCCCN1CC(=O)N1c2ccccc2C(=O)Nc2cccnc21)C1CCCCCC1` (centres undefined), the Ratio in experiment [1] amounted to 2.3. For the same molecule, the IC50 in experiment [2] came out at 30 nM; in experiment [3], 70 nM.
With `CCN(CC)CC1CCCCCN1CC(=O)N1c2ccccc2C(=O)Nc2cccnc21` (centres undefined), in experiment [1], the Ratio came out at 7.5. In addition, the half-inhibitory concentration (IC50) in experiment [2] was 2000 nM; in experiment [3], 15000 nM.
As to `CCN(CC)CC1CCCCN1CC(=O)N1c2ccc(C)cc2C(=O)Nc2cccnc21` (centres undefined), the Ratio in experiment [1] was determined as 33.3. The figures for the IC50 in experiment [2] and in experiment [3] were 30 nM and 1000 nM, respectively.
On to `O=C1Nc2cccnc2N(C(=O)CN2CCCCC2CN2CCCCC2)c2ccccc21` (centres undefined), for which the IC50 came to 600 nM in experiment [4] and 1500 nM in experiment [5]. In addition, the Ratio in experiment [6] is 2.5.
Regarding `CCN(CC)CC1CCCCN1CC(=O)N1c2ccc(Cl)cc2C(=O)Nc2cccnc21` (centres undefined), the Ratio in experiment [1] came out at 40. Also, the values for the IC50 in experiment [2] and in experiment [3] were 100 nM and 4000 nM, respectively.
`CCN(CC)CC1CCCCN1CC(=O)N1c2ccccc2C(=O)Nc2cccnc21` (stereo in doubt; 10): the Ratio in experiment [1] came out at 42.8.
The same measure, in the same setting: then `CCN(CC)CC1CCCCN1CC(=O)N1c2ccccc2C(=O)Nc2cccnc21` (stereo in doubt; 29), with 120.
On the same count and under the same terms, then `CCN(CC)CC1CCCCN1CC(=O)N1c2ccccc2C(=O)Nc2cccnc21` (stereo in doubt; 28), with 25.
Take `CCN(CC)CC1CCCCN1CC(=O)N1c2cc(C)ccc2C(=O)Nc2cccnc21` (centres undefined): the Ratio in experiment [1] turned out to be 28.5. The IC50 in experiment [2] turned out to be 70 nM; in experiment [3] it was 2000 nM.
Take `CCNCC1CCCCN1CC(=O)N1c2ccccc2C(=O)Nc2cccnc21` (centres undefined): in experiment [1], the Ratio amounted to 5. The results for the half-inhibitory concentration (IC50) in experiment [2] and in experiment [3] were 600 nM and 3000 nM, respectively.
